These results are taken from ChEMBL document CHEMBL1240350, “In vitro activity of CEM-101 against Streptococcus pneumoniae and Streptococcus pyogenes with defined macrolide resistance mechanisms” (Antimicrob Agents Chemother, 2010).

Converted amounts (≈) assume the structure as drawn.

Assay [1] has as its system Streptococcus pneumoniae. Put plainly: Antibacterial activity against macrolide-resistant Streptococcus pneumoniae 2686 harboring mutation in L4 ribosomal protein after 50 passages following overnight incubation by agar dilution method. Format: functional. For orientation: In agar dilution, organisms are placed on agar that contains the substance at set levels.
In assay [2] the test system is Streptococcus pneumoniae. Nature of the assay: Antibacterial activity against macrolide-susceptible Streptococcus pneumoniae 1077 after 49 passages following overnight incubation by agar dilution method. Format: functional.
Assay [3] concerns Streptococcus pyogenes. Nature of the assay: Antibacterial activity against macrolide-resistant Streptococcus pyogenes 237 harboring mutation in L4 ribosomal protein after 43 passages following overnight incubation by agar dilution method.
For assay [4], the system named is Streptococcus pneumoniae. Put plainly: Antibacterial activity against macrolide-susceptible Streptococcus pneumoniae 7127 harboring S20N mutation in L4 ribosomal protein and A105V mutation in L22 ribosomal protein after 43 passages following overnight incubation by agar dilution method. Format: functional.
In assay [5] the test system is Streptococcus pyogenes. Nature of the assay: Antibacterial activity against macrolide-resistant Streptococcus pyogenes 2094 harboring erm(A) gene after 34 passages following overnight incubation by agar dilution method.
Assay [6] relates to Streptococcus pneumoniae. Nature of the assay: Antibacterial activity against macrolide-susceptible Streptococcus pneumoniae 7127 harboring S20N mutation in L4 ribosomal protein and A105V mutation in L22 ribosomal protein after 38 passages following overnight incubation […]. Format: functional. In short, it runs like this: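 S. pneumoniae parental strains were passaged daily in subinhibitory drug concentrations in cation-adjusted Mueller-Hinton broth with 5% lysed horse blood. Each passage was seeded from the tube 1 to 2 dilutions below the MIC whose turbidity matched the growth control. MICs of resistant clones were measured by CLSI macrodilution. Parent and clone identity was confirmed by PFGE of SmaI-digested DNA.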

Assay [7] has as its system Streptococcus pneumoniae. Nature of the assay: Antibacterial activity against macrolide-susceptible Streptococcus pneumoniae 1077 after 50 passages following overnight incubation by agar dilution method. Format: functional.
For assay [8], the system named is Streptococcus pneumoniae. Nature of the assay: Antibacterial activity against macrolide-resistant Streptococcus pneumoniae 3009 harboring mutation in 23S rRNA after 25 passages following overnight incubation by agar dilution method. Format: functional.
In assay [9] the test system is Streptococcus pneumoniae. Nature of the assay: Antibacterial activity against macrolide-resistant Streptococcus pneumoniae 3665 harboring mef(A) gene after 26 passages following overnight incubation by agar dilution method. Format: functional.
The test system of assay [10] is Streptococcus pyogenes. Put plainly: Antibacterial activity against macrolide-resistant Streptococcus pyogenes 2011 harboring mef(A) gene after 35 passages following overnight incubation by agar dilution method.
Assay [11] deals with Streptococcus pyogenes. Put plainly: Antibacterial activity against macrolide-susceptible Streptococcus pyogenes 2132 after 28 passages following overnight incubation by agar dilution method.
Assay [12] deals with Streptococcus pneumoniae. Put plainly: Antibacterial activity against macrolide-resistant Streptococcus pneumoniae 2686 harboring mutation in L4 ribosomal protein after 22 passages following overnight incubation by agar dilution method. Format: functional.
For assay [13], the system named is Streptococcus pyogenes. Put plainly: Antibacterial activity against macrolide-resistant Streptococcus pyogenes 237 harboring mutation in L4 ribosomal protein after 20 passages following overnight incubation by agar dilution method.
Assay [14] concerns Streptococcus pyogenes. Nature of the assay: Antibacterial activity against macrolide-resistant Streptococcus pyogenes 2094 harboring erm(A) gene after 43 passages following overnight incubation by agar dilution method.

`CCC[C@@H]1C[C@@H](C(=O)N[C@@H]([C@H]2O[C@H](SC)[C@H](O)[C@@H](O)[C@H]2O)[C@H](C)Cl)N(C)C1` [CLINDAMYCIN]: the MIC was 0.125 µg/mL (≈ 0.294 µM) against Streptococcus pneumoniae [1]; 4 µg/mL (≈ 9.41 µM) with Streptococcus pneumoniae [2]; 0.5 µg/mL (≈ 1.18 µM) against Streptococcus pyogenes [3]; 0.25 µg/mL (≈ 0.588 µM) against Streptococcus pneumoniae [4]; over 64 µg/mL against Streptococcus pyogenes [5].

For the compound `CC[C@H]1OC(=O)[C@H](C)C(=O)[C@H](C)[C@@H](O[C@@H]2O[C@H](C)C[C@H](N(C)C)[C@H]2O)[C@](C)(OC)C[C@@H](C)C(=O)[C@H](C)[C@H]2N(CCCCn3cnc(-c4cccnc4)c3)C(=O)O[C@]12C` [TELITHROMYCIN], in the assay on Streptococcus pneumoniae [6], the MIC was 0.06 µg/mL (≈ 0.0739 µM).

As to `CC[C@H]1OC(=O)[C@H](C)[C@@H](O[C@H]2C[C@@](C)(OC)[C@@H](O)[C@H](C)O2)[C@H](C)[C@@H](O[C@@H]2O[C@H](C)C[C@H](N(C)C)[C@H]2O)[C@](C)(OC)C[C@@H](C)C(=O)[C@H](C)[C@@H](O)[C@]1(C)O` [CLARITHROMYCIN], the MIC against Streptococcus pneumoniae [7] was 0.008 µg/mL (≈ 0.0107 µM); in the assay with Streptococcus pneumoniae [8], over 64 µg/mL; in the assay on Streptococcus pneumoniae [9] it was 16 µg/mL (≈ 21.4 µM).

In the case of `CC[C@H]1OC(=O)[C@H](C)[C@@H](O[C@H]2C[C@@](C)(OC)[C@@H](O)[C@H](C)O2)[C@H](C)[C@@H](O[C@@H]2O[C@H](C)C[C@H](N(C)C)[C@H]2O)[C@](C)(O)C[C@@H](C)CN(C)[C@H](C)[C@@H](O)[C@]1(C)O` [AZITHROMYCIN], the MIC in the assay on Streptococcus pyogenes [10] came to 32 µg/mL (≈ 42.7 µM); in the assay with Streptococcus pyogenes [11] it was 1 µg/mL (≈ 1.34 µM).

Turning to `CC[C@H]1OC(=O)[C@@](C)(F)C(=O)[C@H](C)[C@@H](O[C@@H]2O[C@H](C)C[C@H](N(C)C)[C@H]2O)[C@](C)(OC)C[C@@H](C)C(=O)[C@H](C)[C@H]2N(CCCCn3cc(-c4cccc(N)c4)nn3)C(=O)O[C@]12C` [SOLITHROMYCIN], the figures for the MIC in the assay with Streptococcus pneumoniae [12], in the assay with Streptococcus pyogenes [13] and against Streptococcus pyogenes [14] were 0.5 µg/mL (≈ 0.592 µM), 0.25 µg/mL (≈ 0.296 µM) and 0.25 µg/mL (≈ 0.296 µM), respectively.

In general, MIC refers to the lowest concentration found to suppress growth. Low readings indicate greater potency, high ones weaker potency.
